Assay results reported in article PMC4111568 (Bioorganic & medicinal chemistry, 2011).

Test system: CWR22rv-1 cells
Experiment: Cell death of CWR22rv-1 prostate cancer cells
Format: cell-based, human
Conditions: 25 μM, after 24 h
Outline: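 CWR22Rv1 cells were seeded at 300,000 cells/well in RPMI 1640 with 10% FBS, 2.5 mM L-glutamine and penicillin-streptomycin at 37 °C, 5% CO2, then serum-starved overnight. Test compound (DMSO stock, diluted in serum-free RPMI) was applied in triplicate for 24–72 h. Cells were trypsinised, fixed in 70% ethanol, treated with RNase (5 μg/mL), stained with propidium iodide (50 μg/mL), and DNA content/cell-cycle fractions were measured by flow cytometry.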

CCCCCCCC(O)(C(N)=O)c1cccc(Cl)c1 (racemic) [(±)-1, 2-(3-chlorophenyl)-2-hydroxynonanamide]
cell death: marginal effects
